Laboratory results reported in ChEMBL document CHEMBL3864163, “I. Discovery of a novel series of CXCR3 antagonists. Multiparametric optimization of N,N-disubstituted benzylamines” (Bioorg Med Chem Lett, 2016).

Columns and labels:
[1] = molecular target: T1, C-X-C chemokine receptor type 3 (Homo sapiens, UniProt P49682); experiment: Displacement of [125I]-CXCL10 from human recombinant CXCR3 transfected in Flp-In-CHO cell membranes after 60 mins by gamma counting method
T1 sequence (P49682 whole entry): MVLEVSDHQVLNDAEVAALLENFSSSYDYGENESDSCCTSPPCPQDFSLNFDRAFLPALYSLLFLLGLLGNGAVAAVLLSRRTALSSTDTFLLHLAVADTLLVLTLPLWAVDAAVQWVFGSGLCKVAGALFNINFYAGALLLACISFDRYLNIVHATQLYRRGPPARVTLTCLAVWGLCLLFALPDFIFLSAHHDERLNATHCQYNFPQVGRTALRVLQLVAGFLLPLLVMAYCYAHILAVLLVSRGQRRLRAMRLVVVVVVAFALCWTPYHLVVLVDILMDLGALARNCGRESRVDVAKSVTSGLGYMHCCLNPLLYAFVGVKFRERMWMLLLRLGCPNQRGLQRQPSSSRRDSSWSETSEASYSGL

[2] = Metabolic stability in human liver microsomes assessed as parent compound remaining in presence of NADPH by LC-MS/MS method; assay type: ADME
Procedure, shortened: (§1)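 Compound incubated with liver microsomes (human or mouse) plus NADPH at 37 °C. Loss of parent was followed by LC-MS-MS and reported as percent. Stability bands: low <40%, medium 40–60%, high >60%.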

[3] = Metabolic stability in mouse liver microsomes assessed as parent compound remaining in presence of NADPH by LC-MS/MS method; assay type: ADME; procedure, shortened: as §1
[4] = Apparent permeability across human Caco2 cells after 2 hrs by LC-MS method; assay type: ADME, cell-based; conditions: Caco-2
Procedure, shortened: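 Caco-2 monolayers checked for integrity, then dosed alongside high- and low-permeability controls. Apical and basal samples taken at 2 h. Four transport conditions: A-B at pH 6.5/7.4 (0% or 0.5% BSA apical, 5% BSA basal), and A-B and B-A at pH 7.4/7.4 (0.5% BSA both sides). Compound quantified by LC/MS. Rapid transport defined as Papp >20 nm/s.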

[5] = Intrinsic clearance in human hepatocytes assessed per 10^6 cells at 5 uM; assay type: ADME, cell-based, Hepatocyte
[6] = molecular target: T2, Muscarinic acetylcholine receptor M2 (Homo sapiens) (UniProt P08172); experiment: Displacement of [3H]AF-DX384 from recombinant human muscarinic M2 receptor expressed in CHO cells at 10 uM after 60 mins by scintillation counting method relative to control; assay type: cell-based
T2 sequence (whole entry): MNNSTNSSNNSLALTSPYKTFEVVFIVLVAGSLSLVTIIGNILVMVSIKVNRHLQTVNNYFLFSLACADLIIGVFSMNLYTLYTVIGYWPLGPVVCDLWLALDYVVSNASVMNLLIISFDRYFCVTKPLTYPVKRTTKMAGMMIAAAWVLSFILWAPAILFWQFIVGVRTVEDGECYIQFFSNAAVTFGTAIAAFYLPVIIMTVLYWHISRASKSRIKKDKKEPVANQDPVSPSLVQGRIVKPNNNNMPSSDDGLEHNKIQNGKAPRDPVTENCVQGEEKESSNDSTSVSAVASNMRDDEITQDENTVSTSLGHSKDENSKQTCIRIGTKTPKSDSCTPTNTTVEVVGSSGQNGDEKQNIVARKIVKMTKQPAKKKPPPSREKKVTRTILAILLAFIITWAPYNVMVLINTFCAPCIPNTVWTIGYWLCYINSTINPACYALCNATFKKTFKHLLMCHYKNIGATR

For `COc1cc(CN(Cc2ccncc2)C(C)c2ccc3c(c2)CCO3)ccc1OCCN1C(=O)CCC1=O` (centres undefined), the IC50 [1] was 130 nM, the Stability [2] was 41% and the Stability [3] was 42%.

`CCC(c1ccc2c(c1)CCO2)N(Cc1ccc(C(=O)O)cc1)Cc1ccc(OCCN2C(=O)CCC2=O)c(OC)c1` (centres undefined) gave an IC50 [1] of 160 nM, a Stability [2] of 60% and a Stability [3] of 78%. It also gave a Papp at 2 h [4] of 1.46 ×10⁻⁶ cm/s.

Compound `COc1cc(CN(C[C@H]2CC[C@H](C(=O)O)CC2)[C@H]2CCc3cc(Cl)ccc32)ccc1SCCN1C(=O)CCC1=O` has a Stability [2] of 15%, a Stability [3] of 3% and a Papp at 2 h [4] of 7.24 ×10⁻⁶ cm/s.

Work on `COc1cc(CN(CCO)C(C)c2ccc3c(c2)CCO3)ccc1OCCN1C(=O)CCC1=O` (centres undefined) yielded an IC50 [1] of 82 nM, a Stability [2] of 3% and a Stability [3] of 4%.

`COc1cc(CN(C)C(C)c2ccc3c(c2)CCO3)ccc1OCCN1C(=O)CN(C)C1=O` (centres undefined) gave an IC50 [1] of 202 nM, a Stability [2] of 28% and a Stability [3] of 26%.

`CCCC(c1ccc2c(c1)CCO2)N(C)Cc1ccc(OCCN2C(=O)CCC2=O)c(OC)c1` (centres undefined) gave an IC50 [1] of 110 nM, a Stability [2] of 9% and a Stability [3] of 8%.

For `COc1cc(CN(Cc2ccc3c(c2)CCO3)C(C)c2ccc3c(c2)CCO3)ccc1OCCN1C(=O)CCC1=O` (centres undefined), the IC50 [1] was 340 nM, the Stability [2] was 28% and the Stability [3] was 24%.

In the case of `COc1cc(CNCc2ccc3c(c2)CCO3)ccc1OCCN1C(=O)CCC1=O`, the IC50 [1] is reported as 290 nM, the Stability [2] is reported as 61% and the Stability [3] is reported as 67%.

In the case of `CCC(NCc1ccc(OCCN2C(=O)CCC2=O)c(OC)c1)c1ccc2c(c1)CCO2` (centres undefined), the IC50 [1] is reported as 1060 nM.

`COc1cc(CN(Cc2ccc(C(=O)O)cc2)C(c2ccc3c(c2)CCO3)C2CCCC2)ccc1OCCN1C(=O)CCC1=O` (centres undefined) showed an IC50 [1] of 4200 nM and a Stability [2] of 52%.

Compound `COc1cc(CN(Cc2ccc(C(=O)O)cc2)[C@H](C)c2ccc(Cl)cc2)ccc1OCCN1C(=O)CCC1=O` has an IC50 [1] of 345 nM, a Stability [2] of 98% and a Stability [3] of 100%. It also gave a Papp at 2 h [4] of 3.7 ×10⁻⁶ cm/s.

For `Cc1cc(CN(C)C(C)c2ccc3c(c2)CCO3)ccc1OCCN1C(=O)CCC1=O` (centres undefined), the IC50 [1] was 230 nM, the Stability [2] was 29% and the Stability [3] was 19%.

`CC(c1ccc2c(c1)CCO2)N(C)Cc1ccc(OCCN2C(=O)CCC2=O)c(Cl)c1` (centres undefined) gave an IC50 [1] of 187 nM, a Stability [2] of 14% and a Stability [3] of 17%.

With `COc1cc(CN(C[C@H]2CC[C@H](C(=O)O)CC2)[C@H]2CCc3c2ccc(Cl)c3Cl)ccc1OCCN1C(=O)CCC1=O` the Stability [2] was 75%, the Stability [3] was 81% and the Papp at 2 h [4] was 5.7 ×10⁻⁶ cm/s. The CLH [5] was 0.083 mL/h and the inhibition [6] was 0%.

For `COc1cc(CN(CCCC(=O)O)C(c2ccc3c(c2)CCO3)C2CCCC2)ccc1OCCN1C(=O)CCC1=O` (centres undefined), the IC50 [1] was 382 nM, the Stability [2] was 92% and the Stability [3] was 94%. It also gave a Papp at 2 h [4] of 3.21 ×10⁻⁶ cm/s.

With `COc1cc(CN(CC(C)O)C(C)c2ccc3c(c2)CCO3)ccc1OCCN1C(=O)CCC1=O` (centres undefined) the IC50 [1] was 77 nM, the Stability [2] was 2% and the Stability [3] was 0%.

Compound `CCC(c1ccc2c(c1)CCO2)N(CC)Cc1ccc(OCCN2C(=O)CCC2=O)c(OC)c1` (centres undefined) has an IC50 [1] of 110 nM, a Stability [2] of 5% and a Stability [3] of 5%.

`COc1cc(CN(C[C@H]2CC[C@H](C(=O)OC)CC2)[C@H]2CCc3cc(Cl)ccc32)ccc1OCCN1C(=O)CCC1=O` gave an IC50 [1] of 840 nM.

Work on `COc1cc(CN(C[C@H]2CC[C@H](C(=O)O)CC2)[C@@H]2CCc3cc(Cl)ccc32)ccc1OCCN1C(=O)CCC1=O` yielded a Stability [2] of 54%, a Stability [3] of 55% and a Papp at 2 h [4] of 6.62 ×10⁻⁶ cm/s.

`COc1cc(CN(Cc2ccc(-c3nnn[nH]3)cc2)C(C)c2ccc3c(c2)CCO3)ccc1OCCN1C(=O)CCC1=O` (centres undefined) showed an IC50 [1] of 126 nM, a Stability [2] of 51% and a Stability [3] of 77%. The Papp at 2 h [4] was 0.2 ×10⁻⁶ cm/s.

`COc1cc(CN(Cc2ccc(/C=C/C(=O)O)cc2)C(C)c2ccc3c(c2)CCO3)ccc1OCCN1C(=O)CCC1=O` (centres undefined) showed an IC50 [1] of 138 nM, a Stability [2] of 84% and a Stability [3] of 87%. The Papp at 2 h [4] was 1.34 ×10⁻⁶ cm/s.

Compound `COc1cc(CN(C)C(C)c2ccc3c(c2)CCO3)ccc1OCCN1C(=O)CSC1=O` (centres undefined) has an IC50 [1] of 120 nM, a Stability [2] of 4% and a Stability [3] of 7%.

With `COc1cc(CN(C)C(C)c2ccc3c(c2)CCO3)ccc1NCCN1C(=O)CCC1=O` (centres undefined) the IC50 [1] was 443 nM.
